The structures appear in SMILES notation. The source made the active and inactive calls. The rule behind the calls is not given here.

Results on 28 compounds are retold here after ChEMBL document CHEMBL4190359, “Synthesis and Investigation of S-Substituted 2-Mercaptobenzoimidazoles as Inhibitors of Hedgehog Signaling” (ACS Med Chem Lett, 2017).

The nature of data set [1]: (§1) Inhibition of Hedgehog signaling pathway in mouse C3H10T1/2 cells assessed as reduction in purmorphamine-induced increase in alkaline phosphatase level using CDP-star as substrate pretreated for 1 hr followed by purmorphamine addition measured after 5 days by luminescence assay. The class given is cell-based. Put shortly:
(§2)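 Osteogenesis assay in multipotent C3H/10T1/2 mesenchymal progenitor cells; differentiation to osteoblasts driven by SMO agonist purmorphamine; read-out is induced alkaline phosphatase expression; IC50 derived from reduction of this signal.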

Data set [2] is described as follows: Inhibition of Hedgehog signaling in mouse Shh Light2 cells assessed as reduction in purmorphamine-induced Gli mediated transcriptional activity pretreated for 1 hr followed by purmorphamine addition measured after 48 hrs by luciferase reporter gene assay. The format is cell-based. A general note: Reporter assays use an easily measured gene product as a stand-in for the process of interest.

A short description of data set [3]: Cytotoxicity against mouse Shh Light2 cells assessed as cell viability by CellTiter Glo assay. The class given is cell-based, Shh Light II. Also on record: concentration or dose not given beside the values. The settings on record: read-out: Activity. A general note: Cellular ATP, detected with luciferase, serves as a proxy for viable cell number.
Data set [4] in a line: Cytotoxicity against mouse C3H10T1/2 cells assessed as cell viability by CellTiter-Glo assay. The class given is cell-based, C3H 10T1/2. Also on record: concentration or dose not given beside the values. Conditions: read-out: Activity.
Data set [5] has as its target T1, Alkaline phosphatase, tissue-nonspecific isozyme (Homo sapiens) (UniProt P05186).
T1 sequence (whole entry): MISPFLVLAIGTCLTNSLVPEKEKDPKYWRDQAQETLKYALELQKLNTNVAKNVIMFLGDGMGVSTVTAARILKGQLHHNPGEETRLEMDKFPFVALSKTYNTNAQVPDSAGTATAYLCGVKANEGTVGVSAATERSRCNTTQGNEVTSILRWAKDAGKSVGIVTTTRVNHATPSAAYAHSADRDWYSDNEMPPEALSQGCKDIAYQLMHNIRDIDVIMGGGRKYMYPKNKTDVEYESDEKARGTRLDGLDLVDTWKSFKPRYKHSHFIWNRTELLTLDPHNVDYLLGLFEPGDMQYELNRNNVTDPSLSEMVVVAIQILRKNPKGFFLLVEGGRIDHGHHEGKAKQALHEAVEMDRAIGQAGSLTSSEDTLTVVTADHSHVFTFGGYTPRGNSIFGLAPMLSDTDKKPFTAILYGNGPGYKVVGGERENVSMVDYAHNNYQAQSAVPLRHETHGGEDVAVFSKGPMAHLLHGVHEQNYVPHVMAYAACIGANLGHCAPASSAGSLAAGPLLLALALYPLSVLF
In words: Inhibition of recombinant human C-terminal His6-tagged alkaline phosphate activity (Leu18 to Ser502 residues) using CDP-star as substrate pretreated for 30 mins followed by substrate addition measured after 60 mins by luminescence assay.

The species named for a further data set is Mus musculus. The description is as §1. The class given is cell-based. Summed up: as §2
The species entered for another data set is Homo sapiens. Put plainly: Inhibition of Hedgehog signaling pathway (unknown origin). The settings on record: concentration not given here.
The test system of another data set is C3H 10T1/2. In words: Cytotoxicity against mouse C3H10T1/2 cells by CellTiter-Glo assay. The format is cell-based.
A further data set deals with Shh Light II. In words: Cytotoxicity against mouse Shh Light2 cells by CellTiter Glo assay. The format is cell-based.
[6] abbreviates: Mus musculus, C3H 10T1/2, read-out: IC50.
The mark [7] stands for this setting: Mus musculus, Shh Light2, read-out: IC50.

In the case of `CS(=O)(=O)c1ccc(C(=O)Nc2ccc(Cl)c(-c3ccccn3)c2)c(Cl)c1` [VISMODEGIB], the IC50 in [1] (setting [6]) was found to be 0.14 µM; in data set [2] (setting [7]) it was 0.98 µM. Moreover, the viability in data set [3] and in data set [4] was more than 80% in each case. For the same compound, the inhibition entry in data set [5] is “inactive”.
For `Cc1cccc(C)c1OCCSc1nc2ccccc2[nH]1`, the results for the IC50 in data set [1] (setting [6]) and in data set [2] (setting [7]) were 1.76 µM and 3.16 µM, respectively. For the same compound, in the data set filed under Mus musculus, the inhibition entry was “Dose-dependent effect”. Besides, the viability in data set [3] and in data set [4] was more than 80% each time. The inhibition entry in data set [5] was “inactive”.
In the case of `Cc1cccc(C)c1OCCCSc1nc2ccccc2[nH]1`, the IC50 came to 5.6 µM in data set [1] (setting [6]) and 4.12 µM in data set [2] (setting [7]). In addition, the viability in [3] and in data set [4] was more than 80% each time. The inhibition entry in [5] was “inactive”.
With `CC(C)c1ccccc1OCCSc1nc2ccccc2[nH]1`, the IC50 in data set [1] (setting [6]) was more than 10 µM. The viability in data set [4] was more than 80%. Moreover, the inhibition result in data set [5] is “inactive”.
On to `Cc1ccc2nc(NCCOc3ccccc3)sc2c1`, for which the IC50 entry in data set [1] is “Not Active”. For the same compound, the viability in data set [4] was more than 80%. The inhibition result in data set [5] is “inactive”.
`c1ccc(-c2ccc(OCCSc3nc4ccccc4[nH]3)cc2)cc1`: the IC50 result in data set [1] was “Not Active”. Moreover, the viability in [4] is more than 80%. Also, in data set [5], the inhibition result was “inactive”.
For `Clc1cc(Cl)c(SCCSc2nc3ccccc3[nH]2)cc1Cl`, the IC50 in data set [1] (setting [6]) amounted to 5.71 µM. Further, the viability in data set [4] is more than 80%. Further, the inhibition result in [5] was “inactive”.
With `Cc1cccc(OCCSc2nc3ccccc3[nH]2)c1`, the figures for the IC50 in data set [1] (setting [6]) and in [2] (setting [7]) were 2.08 µM and 5.11 µM, respectively. Further, the viability in data set [3] and in data set [4] was more than 80% each time. The inhibition result in data set [5] was “inactive”.
For the compound `Clc1ccc(SCCCSc2nc3ccccc3[nH]2)cc1`, the IC50 in [1] (setting [6]) is 2.85 µM; in [2] (setting [7]), more than 10 µM. In addition, the viability in data set [3] and in data set [4] was more than 80% in each case. Further, in [5], the inhibition entry is “inactive”.
Turning to `Cc1ccc2nc(NCCOc3c(C)cccc3C)sc2c1`, the IC50 in data set [1] (setting [6]) is more than 10 µM. Besides, in data set [4], the viability was more than 80%. In addition, the inhibition result in [5] is “inactive”.
Turning to `O=[N+]([O-])c1cccc(OCCSc2nc3ccccc3[nH]2)c1`, the figures for the IC50 in [1] (setting [6]) and in data set [2] (setting [7]) were 4.47 µM and 6.49 µM, respectively. The viability in [3] and in [4] was more than 80% each time. The inhibition result in [5] was “inactive”.
With `Cc1cccc(OCCCSc2nc3ccccc3[nH]2)c1`, in [1], the IC50 result is “Not Active”. For the same compound, the viability in [4] was more than 80%. Also, the inhibition result in data set [5] was “inactive”.
Regarding `COC(=O)c1cccc(OCCSc2nc3ccccc3[nH]2)c1`, the IC50 entry in data set [1] and in [2] was “Not Active” throughout. The viability in data set [3] and in data set [4] was more than 80% throughout. Moreover, the inhibition result in data set [5] is “inactive”.
Consider `CC(C)c1cccc(OCCSc2nc3ccccc3[nH]2)c1`, for which the IC50 in data set [1] (setting [6]) was 9.17 µM. Moreover, the viability in data set [4] was more than 80%. Besides, the inhibition result in data set [5] is “inactive”.
`COc1ccc(SCCSc2nc3ccccc3[nH]2)cc1`: the half-inhibitory concentration (IC50) is 5.63 µM in [1] (setting [6]) and 3.55 µM in [2] (setting [7]). Moreover, the viability in [3] and in data set [4] was more than 80% throughout. Moreover, the inhibition entry in data set [5] is “inactive”.
For the compound `Cc1ccc(OCCSc2nc3ccccc3[nH]2)c([N+](=O)[O-])c1`, the IC50 result in [1] is “Not Active”. Further, in [4], the viability was more than 80%. Further, the inhibition result in data set [5] was “inactive”.
As to `Cc1ccccc1OCCSc1nc2ccccc2[nH]1`, the IC50 in [1] (setting [6]) was found to be 4.26 µM; in [2] (setting [7]), 6.93 µM. The viability in [3] and in [4] was more than 80% throughout. For the same compound, in [5], the inhibition entry is “inactive”.
Consider `Cc1cc(OCCSc2nc3ccccc3[nH]2)ccc1Cl`, for which the results for the IC50 in data set [1] (setting [6]) and in data set [2] (setting [7]) were 2.57 µM and 7.89 µM, respectively. Further, the viability in [3] and in data set [4] was more than 80% in each case. For the same compound, the inhibition result in data set [5] was “inactive”.
In the case of `COc1ccccc1OCCSc1nc2ccccc2[nH]1`, the IC50 in data set [1] (setting [6]) stood at 2.61 µM. Further, the viability in [4] is more than 80%. The inhibition result in data set [5] is “inactive”.
`CCOC(=O)CCCn1c(SCCOc2c(F)cccc2F)nc2ccccc21` returned an inhibition in the data set listed under Homo sapiens of 12%.
As for `Fc1ccccc1OCCSc1nc2ccccc2[nH]1`, the IC50 in data set [1] (setting [6]) was 2.32 µM. Further, the viability in data set [4] was more than 80%. The inhibition entry in [5] was “inactive”.
On to `Cc1ccc(C)c(OCCSc2nc3ccccc3[nH]2)c1`, for which the IC50 in [1] (setting [6]) is 6.41 µM. The viability in [4] was more than 80%. Further, the inhibition result in data set [5] was “inactive”.
With `c1ccc2cc(OCCSc3nc4ccccc4[nH]3)ccc2c1`, the figures for the 50% inhibitory concentration (IC50) in data set [1] (setting [6]) and in [2] (setting [7]) were 4.49 µM and 7.29 µM, respectively. Further, the viability in [3] and in data set [4] was more than 80% each time. In addition, the inhibition entry in [5] is “inactive”.
With `Cc1cccc(SCCSc2nc3ccccc3[nH]2)c1`, the IC50 was determined as 3.06 µM in data set [1] (setting [6]) and 3.48 µM in [2] (setting [7]). The viability in data set [3] and in data set [4] was more than 80% throughout. For the same compound, in data set [5], the inhibition result is “inactive”.
As to `c1ccc(OCCSc2nc3ccccc3[nH]2)cc1`, the IC50 in data set [1] (setting [6]) was found to be 2.22 µM; in data set [2] (setting [7]), 8.92 µM. Besides, the viability in data set [3] and in [4] was more than 80% throughout. The inhibition entry in data set [5] is “inactive”.
With `Cc1ccc(C)c(OCCSc2nc3ccccc3[nH]2)c1C`, in [1] (setting [6]), the IC50 is 2.9 µM. Besides, in data set [4], the viability is more than 80%. Further, the inhibition result in [5] was “inactive”.
Regarding `Cc1ccc(OCCCSc2nc3ccccc3[nH]2)cc1`, in [1] (setting [6]), the IC50 came to 6.29 µM. Further, the viability in data set [4] was more than 80%. Besides, the inhibition entry in data set [5] is “inactive”.
Consider `Oc1ccc(OCCSc2nc3ccccc3[nH]2)cc1`, for which the concentration for half-maximal inhibition (IC50) in data set [1] (setting [6]) was found to be 2.23 µM; in data set [2] (setting [7]), 8.12 µM; with C3H 10T1/2, 7.12 µM; in the data set on Shh Light II it was 7.7 µM. The inhibition entry in data set [5] is “inactive”.

For orientation: IC50 means the concentration that gives 50% inhibition. Broadly, the inhibition is the change of the read-out against control, counted positive when it falls.
